The values that follow come from paper PMC6404985 (Cell chemical biology, 2018).

Entries after “also recorded” stand apart in the source; their conditions may differ.

Data set [1] has as its system latent HIV-1. The data set can be described thus: Second ex vivo model of HIV-1 latency. The class given is cell-based. As to conditions: 24 h. The essentials:
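Healthy-donor CD4+ T cells were polarized for 3 days with 10 ng/ml TGF-β, 1 µg/ml α-IL-4 and αCD3/CD28 beads (1:1). Beads removed, then 4 days in 30 IU/ml rIL-2. Spin-infected 90 min at 1200 g, then kept in rIL-2 plus 5 µM saquinavir. Seven days post-infection, treated 24 h with increasing concentrations plus 30 µM raltegravir. Luciferase RLU normalized to total protein.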

The subject of data set [2] is human primary CD4+ T cells. The data set can be described thus: T cell activation markers CD25 and CD69. The class given is cell-based. Conditions: 24 and 72 hours, two healthy donors.
Data set [3] relates to BAF target genes p21 and c-MYC. The data set can be described thus: Biomarker mRNA expression of BAF target genes in CD4+ T cells. The class given is cell-based, human. The essentials:
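Human CD4+ T cells, healthy donors: three donors isolated by Ficoll and RosetteSep negative selection, treated in duplicate with 3 µM test compound or DMSO for 16 h. HIV+ patient cells: frozen PBMCs rested overnight, CD4+ enriched twice, rested 6 h, 3 million cells treated with 10 µM compound or DMSO. TRIreagent RNA, random-primed cDNA; p21 and c-MYC mRNA vs control; Student's t test.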

For data set [4], the system named is BAF-mediated transcriptional repression (Bmi1-luciferase reporter cell line). Briefly: Bmi1-luciferase reporter assay in mouse ESCs. The class given is cell-based. As to conditions: for activity in the Bmi1 luciferase reporter assays (in words): follow up library. The essentials: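 Mouse ESC Bmi1-luciferase reporter line: 10,000 cells per 384-well in ESC medium, 24 h at 37 °C/5% CO2, then compound added by 100 nL pin transfer alongside a positive control. Each concentration in triplicate; DMSO tolerated to 0.5%. After 24 h treatment, equilibrated 10 min at room temperature, SteadyGlo added for 10 min, luminescence read. EC50 derived.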
(In a reporter assay the amount or activity of a reporter protein is the signal.)

The test system of data set [5] is latent HIV-1. Briefly: Ex vivo primary CD4+ T cell model of HIV-1 latency. The class given is cell-based. Conditions: 24 h treatment. In a few lines: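 Healthy-donor CD4+ T cells (buffy coat, Ficoll, RosetteSep negative selection) were spin-infected 24 h after isolation with HXB2 Env-pseudotyped pNL4.3.Luc.R-E- (1200 g, 2 h). After 18 h, cells were washed and cultured with 5 µM saquinavir. Three days later, treated 24 h with 30 µM raltegravir present. Luciferase read-out normalized to total protein, expressed as fold over untreated; Bliss score for combinations.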

For data set [6], the system named is latent HIV-1. Briefly: Latency reversal in CD4+ T cells from aviremic HIV-1 infected patients. The class given is cell-based.
Data set [7] concerns nucleosome occupancy at the HIV-1 5'-LTR. The data set can be described thus: FAIRE assay in J-Lat 11.1. The class given is cell-based. Conditions: J-Lat 11.1, overnight treatment.
Data set [8] has as its system ARID1A. Briefly: Biotin pulldown from ESC lysates, ARID1A. The class given is binding, mouse. Conditions: 200 µM soluble compound, pulldown with CAM 2–56. In a few lines: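 Beads incubated 2 h with cell lysates pre-incubated with DMSO or 200 µM soluble competitor. Beads washed once, boiled in SDS loading buffer, and bound proteins detected by immunoblot.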
Data set [9] has as its system A549 cells. Briefly: Viability assay A549. Conditions: 72 h. The class given is cell-based, human. The essentials: (§1)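 2000 cells/well in 384-well plates, pre-incubated 24 h at 37 °C, 5% CO2. Compound added by pin transfer; mitoxantrone (10 µM final) as cytotoxic positive control. Incubated 72 h, equilibrated 15 min to room temperature. CellTiter-Glo diluted 1:1 with PBS (pH 7.4) added, luminescence read. Run at eight doses as a viability counter-screen.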

In data set [10] the test system is wild type ESCs. The data set can be described thus: Viability of wild type ESCs. As to conditions: up to 30 µM, 72 h. The class given is cell-based, mouse. In a few lines:
as §1

For data set [11], the system named is HEK293T cells. Briefly: Viability assay HEK293T. The class given is cell-based, human. Conditions: 72 h. The essentials:
as §1

The subject of data set [12] is HepG2 cells. Briefly: Viability assay HepG2. The class given is cell-based, human. As to conditions: 72 h. In a few lines:
as §1

Data set [13] deals with BAF target genes (Bmi1, Ring1, Fgf4). As to conditions: 30 µM, 18 h.
For data set [14], the system named is latent HIV-1 provirus in J-Lat cells. The data set can be described thus: J-Lat T-cell line models of HIV-1 latency. As to conditions: 48 h; higher concentrations than in primary cells. The class given is cell-based.
Data set [15] deals with latent HIV-1. The data set can be described thus: HIV latency reversal activity of the thiophene hit. The class given is cell-based.
Where [16] appears, read: CD4+ T cells of three patients, 10 µM.

By EC50 is commonly meant the midpoint of the concentration-response curve.

On to `CO[C@H]1CN(C)C(=O)c2cc(NC(=O)OC(C)C)ccc2OC[C@H](C)N(Cc2ccc(-c3ccccn3)cc2)C[C@@H]1C` [BRD-K80443127], for which the “activation in second ex vivo model of HIV-1 latency” value in data set [1] is “activation was confirmed”. Further, the “effect on CD25 and CD69 expression (T cell activation)” value in data set [2] is recorded as “no effect”. For the same compound, in data set [3] (CD4+ T cells of healthy donors, 3 µM, 16 hours), the “differential expression of c-MYC and p21” value was “consistent with BAF inhibition”. In [3] (setting [16]), the C-MYC transcripts levels result is recorded as “significant decrease” and the p21 transcripts levels entry is given as “significant decrease”. Also, the “activity in the Bmi1 luciferase reporter assays (in words)” value (shortened to “activity … (in words)”) in data set [4] is reported as “high activity”. In data set [5], the “transcription of latent HIV-1 in ex vivo infected primary CD4+ T cells” value (shortened to “transcription”) is recorded as “slightly higher activity at low concentrations; also recorded: triggered HIV transcription”. For the same compound, in data set [6] (all three patients), the “potentiation of prostratin activity” value is given as “significant potentiation”. Further, the “cell associated HIV mRNA after ex vivo treatment alone” value in [6] (in one patient) is given as “significant increase”. The “POL copies when co-treated with prostratin” value in [6] (patient 2 and 3, 10 µM with 200 nM prostratin, 24 h) is “significant increase”. Also, in data set [6] (patient 2 and 3, 10 µM, 24 h), the “cell associated HIV-1 POL after treatment alone” value is given as “did not result in a significant increase”. Besides, in [7], the “chromatin accessibility at the Nuc-1 position of the 5' LTR” value is given as “increased chromatin accessibility”.
For the compound `CO[C@H]1CN(C)C(=O)c2cc(N)ccc2OC[C@H](C)N(Cc2ccc(-c3ccccn3)cc2)C[C@@H]1C` [BRD-K25923209], the “ARID1A enrichment upon preincubation of lysates with soluble competitor” value in data set [8] is “complete reduction”. Besides, the “activity … (in words)” value in [4] was “high activity”. The “transcription” value in data set [5] is reported as “triggered HIV transcription”.
`CCC(CC)Nc1c(Nc2ccc3c(c2)C(=O)N(C)C[C@H](OC)[C@@H](C)CN(Cc2ccc(-c4ccccn4)cc2)[C@@H](C)CO3)c(=O)c1=O` [BRD-K04244835]: the “activity … (in words)” value in [4] is given as “low/no activity”.
As to `CO[C@H]1CN(C)C(=O)c2cc(NC(=O)NC(C)C)ccc2OC[C@H](C)N(Cc2ccc(-c3ccccn3)cc2)C[C@@H]1C` [BRD-K98645985], the “toxicity to A549 cells” value in data set [9] was “no toxicity”. For the same compound, in data set [4], the “activity … (in words)” value is listed as “high activity”. Besides, the EC50 in [4] (read-out: EC50 in the luciferase assay, 24 h compound treatment, re-evaluation of hit) was about 2370 nM. Besides, the “toxicity to ESCs” value in data set [10] is recorded as “no toxicity”. Besides, the “toxicity to HEK293T cells” value in data set [11] is listed as “no toxicity”. The “transcription” value in data set [5] was “triggered HIV transcription”. Besides, the “toxicity to HepG2 cells” value in data set [12] is on record as “no toxicity”. Also, in [13], the “fold decrease in Fgf4” value came to 3.3 fold, the “fold increase in Bmi1” value is 5 fold and the “fold increase in Ring1” value was found to be 2.6 fold. Moreover, in data set [14], the “latency reversal in J-Lat cells” value is “concentration dependent latency reversal”.
On to `CO[C@H]1CN(C)C(=O)c2cc(NC(=O)NC(C)C)ccc2OC[C@H](C)N(Cc2ccc(-c3cccnc3)cc2)C[C@@H]1C` [BRD-K17257309], for which the “activity … (in words)” value in data set [4] is reported as “moderate activity”.
For `C=CCNc1nc(NCc2cccc(OC)c2)c2sc(-c3ccccc3)cc2n1` [MLS003122856], in data set [15], the “HIV latency reversal activity” value was “only moderate HIV latency reversal activity”.
As to `CO[C@H]1CN(C)C(=O)c2cc(NC(=O)NC(C)C)ccc2OC[C@H](C)N(Cc2ccccc2)C[C@@H]1C` [BRD-K13648511], the “activity … (in words)” value in data set [4] is recorded as “low/no activity”.
